Assay outcomes from PubChem BioAssay.
Only some compounds are listed: those with a hit (about 3.1% of all), similar ones and a draw of the others.
NS3 helicase inh = inhibitors of Hepatitis C virus NS3 helicase; NS3 helicase DNA unwinding, Cy5 molecular beacon fluorescence; inhibition, % at 10.9 µM; 290,000 tested, 0.56% active; AID 1800;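 active = inhibition above the mean of all tested compounds plus 3 SD, set per campaign, cut at about 35% in these data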;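 also: 0% = DMSO wells and 100% = thioflavine S control wells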
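System: HCV NS3 helicase fragment; control set: DMSO and thioflavine S; technique: Cy5 fluorescence at 0 and 60 min, beacon hairpin quenching; reagent: beacon DNA duplex substrate plus ATP; replicates: singlicate; schedule: 1 h reaction at 25 °C, ATP-initiated; medium: MOPS buffer pH 6.5 with MgCl2, DTT, Tween20, BSA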
VIM-2 inh = inhibitors of Pseudomonas aeruginosa VIM-2 metallo-beta-lactamase; purified VIM-2, nitrocefin hydrolysis, epi-absorbance fluorescence; inhibition, % at 5.6 µM; 290,000 tested, 0.89% active;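 active = inhibition above the mean of all tested compounds plus 3 SD, cutoff set per screening run, cut at about 7.5% in these data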;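 also: red hydrolysis product quenches plate fluorescence so inhibitors raise well fluorescence; 0% = enzyme with DMSO and 100% = DMSO without enzyme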
UBC9 SUMO inh = inhibitors of human SUMOylation (UBC9); P63279; HTRF SUMOylation assay, SAE1/SAE2 + UBC9, in vitro; inhibition, % at 35 µM; 290,000 tested, 0.36% active; AID 2006; in the data active = inhibition above about 50%, passing the limit was not always enough
Target sequence (P63279 whole entry, looked up): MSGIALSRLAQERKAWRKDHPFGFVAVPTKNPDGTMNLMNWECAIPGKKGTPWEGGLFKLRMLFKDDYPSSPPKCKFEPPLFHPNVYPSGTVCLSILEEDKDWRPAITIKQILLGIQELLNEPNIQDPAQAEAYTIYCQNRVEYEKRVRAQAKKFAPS
IMP-1 inhibitor = blocks Pseudomonas aeruginosa IMP-1 metallo-beta-lactamase. purified IMP-1, nitrocefin hydrolysis, epi-absorbance fluorescence. inhibition, % at 5.6 µM. 290,000 tested, 0.45% active. AID 1556;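 active = inhibition above the mean plus 3 SD of all compounds in the same screening run, cut at about 4.5% in these data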;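 also: 0% = IMP-1 with DMSO and 100% = DMSO wells lacking enzyme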
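System: purified IMP-1; amount: IMP-1 0.2 nM before substrate addition; compound: single dose, 5.6 µM; times: 25 °C, 15 min preincubation, 25 min reaction; signal: Epi-absorbance via hydrolysed-nitrocefin quenching of white-plate fluorescence, 480/530 nm, EDTA stop; benchmarks: DMSO with and without IMP-1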
PHOSPHO1 inh = PHOSPHO1 (human) inhibition | Q8TCT1 | recombinant PHOSPHO1, absorbance phosphatase assay | inhibition, % at 13.3 µM | 290,000 tested, 1.1% active | AID 1565; in the data active = inhibition above about 60%
Target sequence (Q8TCT1 whole entry, looked up): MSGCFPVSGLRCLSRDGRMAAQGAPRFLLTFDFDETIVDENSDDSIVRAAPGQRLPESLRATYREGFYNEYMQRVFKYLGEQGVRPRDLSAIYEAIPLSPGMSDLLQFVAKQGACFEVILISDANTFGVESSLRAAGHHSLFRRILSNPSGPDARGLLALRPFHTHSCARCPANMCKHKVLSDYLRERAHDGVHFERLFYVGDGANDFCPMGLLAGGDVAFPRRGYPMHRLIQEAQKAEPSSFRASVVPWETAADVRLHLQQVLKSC
core dimer inh = HCV core protein dimerization inhibition; TR-FRET GST/Flag-core106 dimerization, 1536-well; inhibition, % at 5 µM; 300,000 tested, 0.33% active; AID 1899;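 active = inhibition above the mean of all tested compounds plus 3 SD, set per screening campaign, cut at about 45% in these data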
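Test system: GST/Flag-tagged HCV core106 proteins; Medium: KF-containing HEPES buffer, pH 7.45, DTT, CHAPS, BSA; Times: compound-protein-antibody incubation 4 h at 22.5 °C; Detection: TR-FRET 671 and 617 nm emission; Benchmarks: wells lacking GST-core106 and wells with excess unlabelled core106.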
* = called active by the depositor; . = no result shown.

SMILES	NS3 helicase inh	VIM-2 inh	UBC9 SUMO inh	IMP-1 inhibitor	PHOSPHO1 inh	core dimer inh
CN(C)c1ccnc2sc3c(NCC(O)CO)ncnc3c12 (stereo unspecified)	8.2	8.3*	18.0	-1.0	0.3	-0.7
Cc1[nH]c2ccccc2c1C(=O)CSC(=S)N1CCCCC1	-19.1	-1.8	4.1	-2.7	-4.5	-4.5
S=c1[nH]nc(-c2ccncc2)n1Cc1ccccc1	2.5	4.9	13.1	-2.3	87.7*	3.6
COc1ccc(N2C(=O)C(Cl)=C(Nc3ccccc3OC)C2=O)cc1	2.5	-2.3	8.9	-4.2	4.7	3.6
COc1ccc(C2=NOC(C(=O)NCc3ccccn3)C2)cc1 (stereo unspecified)	-11.0	2.4	4.9	0.0	3.2	-2.9
CCCCn1c(-c2csc3c2CCC(C)C3)n[nH]c1=S (stereo unspecified)	0.8	-0.3	-32.5	-1.9	84.1*	5.5
Cc1c(C(=O)N/N=C/c2ccccn2)nnn1-c1nonc1N	-10.5	-0.9	12.5	-1.6	32.3	-13.5
Cc1cc(SCC(=O)Nc2c(C)n(C)n(-c3ccccc3)c2=O)nc2ccccc12	10.1	-1.2	18.8	-3.4	-16.2	-4.0
Nc1nc(-c2cccs2)c(CC(=O)O)s1	2.2	-1.7	27.6	-2.1	40.3	8.5
Cc1c(C#N)c(=O)c(-[n+]2ccccc2)c([S-])n1-c1ccc(Cl)cc1	18.6	-1.6	21.6	-3.4	-26.0	3.6
Cc1cc(C(=O)Nc2sc(C)c(C)c2C#N)no1	1.2	-3.3	9.1	-2.5	14.0	-2.1
Cc1cc(C)cc(N2CCCn3c2nc2c3c(=O)[nH]c(=O)n2C)c1	2.0	3.2	6.0	-2.8	.	12.9
CN1c2ccsc2C(O)=C(C(=S)Nc2ccccc2)S1(=O)=O	5.2	-5.3	23.3	-3.2	94.5*	3.7
COCCNc1nc2nonc2nc1NC(C)c1ccccc1Cl (stereo unspecified)	-2.9	-3.1	8.4	-2.6	60.1*	-3.1
Cc1cc(=O)oc2c(C)c(OC(C)C(=O)NCCCN3CCOCC3)ccc12 (stereo unspecified)	-5.1	-2.5	.	-2.9	64.0*	-3.2
O=C(CSc1nncn1-c1ccccc1)Nc1cc(F)ccc1F	10.3	-2.6	-0.8	-3.2	24.0	-0.3
COc1ccccc1NC(=S)NC1CCC(CC2CCC(NC(=S)Nc3ccccc3OC)CC2)CC1 (stereo unspecified)	-3.4	-0.5	-20.3	0.8	6.6	47.6*
Cc1ccc(NC(=O)c2c(-c3c(F)cccc3Cl)noc2C)cc1F	0.8	6.6	8.2	41.0*	3.3	2.1
CCC(C)C(NC(=O)OCc1ccccc1)C(=O)NC(Cc1ccc(O)cc1)C(=O)OC (stereo unspecified)	-1.9	-0.1	-5.3	-1.6	15.8	1.9
CN(/N=C/c1ccc(O)cc1O)c1nc(-c2ccccc2)cc(-c2ccccc2)n1	-3.9	-2.6	6.5	-1.5	-26.5	9.6
Cc1nn(-c2ccccc2)c2sc(C(=O)NNC(=O)COc3ccccc3)cc12	-1.8	-3.5	55.4*	-3.3	7.2	3.3
Cc1cc(C)cc(NC(=O)C2CCCN2/C=C/C(=O)C(F)(F)F)c1 (stereo unspecified)	-10.5	-0.9	-18.2	0.7	-2.9	-13.1
COCCN(C(=O)COC(=O)c1cc2c(s1)CCC2)c1c(N)n(Cc2ccccc2)c(=O)[nH]c1=O	.	.	.	.	.	68.6*
COc1ccc(CCN2C(=O)CC(C(C)c3ccccc3)C2=O)cc1OC (stereo unspecified)	-11.1	-0.7	-2.6	23.6*	-19.1	-1.1
CCc1ccc(C(=O)Nc2cc(C)ccc2F)s1	-9.8	-1.1	-18.2	-2.5	-8.4	1.9
SMILES	NS3 helicase inh	VIM-2 inh	UBC9 SUMO inh	IMP-1 inhibitor	PHOSPHO1 inh	core dimer inh
Cc1nc2ccccc2n1CCc1nc2c3ccccc3nc(=S)n2[nH]1	5.5	-6.5	-0.7	-5.5	85.7*	-3.0
Cc1cc(C)c2c(N)c(C(=O)c3ccccc3)oc2n1	0.9	-0.9	6.8	-3.3	-17.0	-7.2
CCN(CC)c1ccc(/C=N/NC(=O)CNC(=O)C2COc3ccccc3O2)c(O)c1 (stereo unspecified)	12.7	-3.5	50.8*	-5.8	9.4	-5.0
Cc1onc(-c2ccccc2Cl)c1C(=O)NCc1ccco1	20.7	-3.3	65.8	-1.5	21.2	57.2*
CCN(CC)C1CCN(c2nc3nonc3nc2NCCOC)C1 (stereo unspecified)	-0.8	-2.5	9.9	-2.8	9.7	2.5
COc1ccc(C(=O)NCc2nnc(SCC(=O)N3CCc4ccccc43)n2Cc2ccccc2)cc1	4.1	-0.7	-1.5	-4.5	3.2	1.2
COc1ccc(-c2nc(CS(=O)CC(=O)NC3CCCC3)c(C)o2)cc1 (stereo unspecified)	1.2	-1.5	13.1	-2.0	70.0*	-6.1
Cc1cc(=O)oc2c3c(cc(OCC(=O)N[C@@H](C)C(=O)O)c12)OC(C)(C)CC3	-6.1	8.5*	46.2	-3.8	27.3	.
Fc1ccc(-n2c(-c3cccs3)nc3nc4ccccc4nc32)cc1	9.6	-0.2	-1.7	-0.3	-6.0	10.0
CCOC(CNC(=O)C(=O)Nc1cc2c3c(c1)CCN3C(=O)CC2)OCC	35.7	-1.4	9.6	-0.5	18.1	-16.9
CCCn1c2ccccc2c2nnc(SCCN3CCOCC3)nc21	-1.0	6.0	5.3	-2.7	.	4.9
COC(=O)c1c(C)cc(C)c2c1CC(C)(C)C2=O	12.5	-1.7	9.9	-3.7	21.0	-4.7
Cn1c(N)c(C(=O)Nc2c(Cl)cccc2Cl)sc1=S	3.7	-2.4	11.9	-2.7	19.7	-2.2
O=c1oc2ccccc2nc1/C=C(O)/C=C\c1ccccc1	34.5	-4.4	5.2	-0.6	1.2	50.2*
O=C(CSc1nc2ccc(S(=O)(=O)N3CCOCC3)cc2[nH]1)N1CCOCC1	-0.8	-4.5	-4.5	-4.1	67.0*	5.1
CC(C)(C)C(=O)C(Oc1cccc2nonc12)n1cncn1 (stereo unspecified)	10.5	-2.3	-9.5	34.9*	-2.2	-3.8
Cc1nc(S/C(=C/c2ccc(OCc3ccc(C(=O)O)cc3)cc2)C(=O)O)n[nH]1	10.6	4.6	58.4*	-1.1	35.9	-0.7
CCOC(=O)c1cnc2c(C)c(C)ccc2c1NCCN1CCOCC1	17.2	8.6*	-11.1	-2.5	49.9	.
Cc1cccc(C(=O)NNC(=O)c2ccc(F)cc2)c1	-1.4	-2.4	10.2	-1.7	10.8	-9.2
N=C1/C(=C/c2ccc(-c3cccc(C(=O)O)c3)o2)C(=O)N=C2SC(CC(=O)N3CCOCC3)=NN12	16.7	-0.9	23.5	-2.7	17.1	-14.6
CCN(CC)c1ccc(NC(=O)CSc2ccsc2[N+](=O)[O-])c(C)c1	14.8	-3.0	14.4	-0.8	-46.7	48.6*
Cc1cc(C)c(S(=O)(=O)N2CCCCC2CCNC(=O)C(=O)NCc2ccccn2)c(C)c1 (stereo unspecified)	.	.	.	.	.	4.9
c1cncc(CNc2ncnc3sc4c(c23)CCCC4)c1	9.6	1.1	16.0	-1.0	9.1	-1.4
CCN(CC)CCNC(=O)c1ccc(NC(=O)C2CCN(c3ncnc4sc(C)c(C)c34)CC2)cc1	-75.6	-0.3	11.3	-0.4	-41.4	3.6
